Experimental data taken from article PMC12166256 (Clinical Pharmacology and Therapeutics, 2025).

How the values were obtained:
P-glycoprotein (P-gp) = details: in vitro studies; cited from earlier work
[1] = cited from earlier work
[2] = Food effect study: safety and tolerability; type: in vivo, human
In short: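 Healthy males aged 18–55 with BMI 18–30 kg/m² were followed through dosing and a 6–8-day follow-up. Checks: physical examination, clinical laboratory tests, vital signs and 12-lead ECG, with adverse events coded in MedDRA. Events of special interest: ALT ≥2×ULN, QTcF ≥500 ms, Grade ≥2 photosensitivity, symptomatic overdose. Treatment-emergent events were summarised descriptively by organ class, preferred term and dose level for all exposed participants.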

CN1C(=O)c2cccc(OC(F)F)c2[C@H]2C[C@@H]1c1nc3ccc(-c4cnc(C5(N)CCC5)nc4)cc3n12 [Balinatunfib]
active transport by P-glycoprotein (P-gp) (P-glycoprotein (P-gp)): substrate
bioavailability ([1]; across animal species): moderate to high
fraction unbound ([1]; preclinical studies): high
tissue distribution ([1]; preclinical studies): high
participants with at least one TEAE ([2]; 200 mg fasted (five of eight)): 62.5%
Any event TEAE, events ([2]; 200 mg fasted, N = 8): 7
Any event TEAE, participants ([2]; 200 mg fasted, N = 8): 5 (62.5) n (%)
Blood and lymphatic system disorders TEAE, events ([2]; 200 mg fasted, N = 8): 1
Blood and lymphatic system disorders TEAE, participants ([2]; 200 mg fasted, N = 8): 1 (12.5) n (%)
Blood pressure orthostatic decreased TEAE, events ([2]; 200 mg fasted, N = 8): 1
Blood pressure orthostatic decreased TEAE, participants ([2]; 200 mg fasted, N = 8): 1 (12.5) n (%)
Diarrhea TEAE, events ([2]; 200 mg fasted, N = 8): 1
Diarrhea TEAE, participants ([2]; 200 mg fasted, N = 8): 1 (12.5) n (%)
Dry skin TEAE, events ([2]; 200 mg fasted, N = 8): 1
Dry skin TEAE, participants ([2]; 200 mg fasted, N = 8): 1 (12.5) n (%)
Fatigue TEAE, events ([2]; 200 mg fasted, N = 8): 0
Fatigue TEAE, participants ([2]; 200 mg fasted, N = 8): 0 n (%)
Flatulence TEAE, events ([2]; 200 mg fasted, N = 8): 1
Flatulence TEAE, participants ([2]; 200 mg fasted, N = 8): 1 (12.5) n (%)
Gastrointestinal disorders TEAE, events ([2]; 200 mg fasted, N = 8): 2
Gastrointestinal disorders TEAE, participants ([2]; 200 mg fasted, N = 8): 2 (25.0) n (%)
General disorders and administration site conditions TEAE, events ([2]; 200 mg fasted, N = 8): 0
General disorders and administration site conditions TEAE, participants ([2]; 200 mg fasted, N = 8): 0 n (%)
Headache TEAE, events ([2]; 200 mg fasted, N = 8): 1
Headache TEAE, participants ([2]; 200 mg fasted, N = 8): 1 (12.5) n (%)
Investigations TEAE, events ([2]; 200 mg fasted, N = 8): 1
Investigations TEAE, participants ([2]; 200 mg fasted, N = 8): 1 (12.5) n (%)
Loss of consciousness TEAE, events ([2]; 200 mg fasted, N = 8): 1
Loss of consciousness TEAE, participants ([2]; 200 mg fasted, N = 8): 1 (12.5) n (%)
Muscle tightness TEAE, events ([2]; 200 mg fasted, N = 8): 0
Muscle tightness TEAE, participants ([2]; 200 mg fasted, N = 8): 0 n (%)
Musculoskeletal and connective tissue disorders TEAE, events ([2]; 200 mg fasted, N = 8): 0
Musculoskeletal and connective tissue disorders TEAE, participants ([2]; 200 mg fasted, N = 8): 0 n (%)
Nervous system disorders TEAE, events ([2]; 200 mg fasted, N = 8): 2
Nervous system disorders TEAE, participants ([2]; 200 mg fasted, N = 8): 2 (25.0) n (%)
Neutropenia TEAE, events ([2]; 200 mg fasted, N = 8): 1
Neutropenia TEAE, participants ([2]; 200 mg fasted, N = 8): 1 (12.5) n (%)
Skin and subcutaneous tissue disorders TEAE, events ([2]; 200 mg fasted, N = 8): 1
Skin and subcutaneous tissue disorders TEAE, participants ([2]; 200 mg fasted, N = 8): 1 (12.5) n (%)
Tendonitis TEAE, events ([2]; 200 mg fasted, N = 8): 0
Tendonitis TEAE, participants ([2]; 200 mg fasted, N = 8): 0 n (%)
neutrophil count in the participant with Grade 2 neutropenia ([2]; 200 mg fasted, Period 1, normal range 1.46–5.85): 1.42e+09 L⁻¹
participants with at least one TEAE ([2]; 200 mg fed (four of six)): 66.7%
Any event TEAE, events ([2]; 200 mg fed, N = 6): 6
Any event TEAE, participants ([2]; 200 mg fed, N = 6): 4 (66.7) n (%)
Blood and lymphatic system disorders TEAE, events ([2]; 200 mg fed, N = 6): 0
Blood and lymphatic system disorders TEAE, participants ([2]; 200 mg fed, N = 6): 0 n (%)
Blood pressure orthostatic decreased TEAE, events ([2]; 200 mg fed, N = 6): 1
Blood pressure orthostatic decreased TEAE, participants ([2]; 200 mg fed, N = 6): 1 (16.7) n (%)
Diarrhea TEAE, events ([2]; 200 mg fed, N = 6): 1
Diarrhea TEAE, participants ([2]; 200 mg fed, N = 6): 1 (16.7) n (%)
Dry skin TEAE, events ([2]; 200 mg fed, N = 6): 0
Dry skin TEAE, participants ([2]; 200 mg fed, N = 6): 0 n (%)
Fatigue TEAE, events ([2]; 200 mg fed, N = 6): 1
Fatigue TEAE, participants ([2]; 200 mg fed, N = 6): 1 (16.7) n (%)
Flatulence TEAE, events ([2]; 200 mg fed, N = 6): 0
Flatulence TEAE, participants ([2]; 200 mg fed, N = 6): 0 n (%)
Gastrointestinal disorders TEAE, events ([2]; 200 mg fed, N = 6): 1
Gastrointestinal disorders TEAE, participants ([2]; 200 mg fed, N = 6): 1 (16.7) n (%)
General disorders and administration site conditions TEAE, events ([2]; 200 mg fed, N = 6): 1
General disorders and administration site conditions TEAE, participants ([2]; 200 mg fed, N = 6): 1 (16.7) n (%)
Headache TEAE, events ([2]; 200 mg fed, N = 6): 1
Headache TEAE, participants ([2]; 200 mg fed, N = 6): 1 (16.7) n (%)
Investigations TEAE, events ([2]; 200 mg fed, N = 6): 1
Investigations TEAE, participants ([2]; 200 mg fed, N = 6): 1 (16.7) n (%)
Loss of consciousness TEAE, events ([2]; 200 mg fed, N = 6): 0
Loss of consciousness TEAE, participants ([2]; 200 mg fed, N = 6): 0 n (%)
Muscle tightness TEAE, events ([2]; 200 mg fed, N = 6): 1
Muscle tightness TEAE, participants ([2]; 200 mg fed, N = 6): 1 (16.7) n (%)
Musculoskeletal and connective tissue disorders TEAE, events ([2]; 200 mg fed, N = 6): 2
Musculoskeletal and connective tissue disorders TEAE, participants ([2]; 200 mg fed, N = 6): 2 (33.3) n (%)
Nervous system disorders TEAE, events ([2]; 200 mg fed, N = 6): 1
Nervous system disorders TEAE, participants ([2]; 200 mg fed, N = 6): 1 (16.7) n (%)
Neutropenia TEAE, events ([2]; 200 mg fed, N = 6): 0
Neutropenia TEAE, participants ([2]; 200 mg fed, N = 6): 0 n (%)
Skin and subcutaneous tissue disorders TEAE, events ([2]; 200 mg fed, N = 6): 0
Skin and subcutaneous tissue disorders TEAE, participants ([2]; 200 mg fed, N = 6): 0 n (%)
Tendonitis TEAE, events ([2]; 200 mg fed, N = 6): 1
Tendonitis TEAE, participants ([2]; 200 mg fed, N = 6): 1 (16.7) n (%)
Grade ≥ 3 TEAE, treatment-emergent SAEs, AESIs ([2]; food effect study): No participants
